# Data published in ChEMBL document CHEMBL4699421 (RSC Med Chem, 2020).
# Where a SMILES comes first, the peptide text is derived from it. [ ]: non-standard residue; d: D form. The star is where a group is joined. Cbz = O=C(OCc1ccccc1)*; Ac3c = NC1(C(=O)O)CC1
# What was measured:
# [1] = target: Cruzipain (Trypanosoma cruzi, UniProt P25779); assay: Covalent inhibition of Trypanosoma cruzi cruzipain using Z-Phe-Arg-7-amidomethylcoumarin as substrate measured after 5 mins by fluorometric analysis
# How it was run: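 Recombinant cruzain catalytic domain (no C-terminal extension), 0.15 nM, activated 20 min in 100 mM acetate pH 5.5, 300 mM NaCl, 5 mM DTT, then 2 min with inhibitor. Assay buffer adds 5% DMSO and 0.01% Triton X-100. Z-FR-AMC hydrolysis read at 355/460 nm, 37 °C, over 5 min. Wells checked for precipitation and background fluorescence.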
# [2] = Cytotoxicity against human U2OS cells assessed as reduction in cell viability incubated for 72 hrs by MTT assay; format: cell-based
# How it was run: (§1)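 Cells seeded at 5 × 10^4 cells per mL and grown 48 h (LLC-MK2 in RPMI; U2OS in high glucose DMEM). MTT 2.0 mg/mL added for 4 h, formazan dissolved in DMSO, read at 570 nm. CC50 from percent reduction versus untreated control.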
# [3] = tested on: Trypanosoma cruzi; assay: Trypanocidal activity against Trypanosoma cruzi Y intracellular amastigote form infected in human U2OS cells
# [4] = tested on: Trypanosoma cruzi; assay: Trypanocidal activity against Trypanosoma cruzi Tulahuen LacZ intracellular amastigote form infected in monkey LLC-MK2 cells incubated for 72 hrs by chlorophenol red beta-D-galactopyranoside substrate based spectrophotometric assay; format: functional, organism-based; conditions: LLC-MK2, 72 h
# How it was run: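 LLC-MK2 at 5 × 10^4 cells per mL infected with Tulahuen LacZ trypomastigotes at 5 × 10^5 per mL, 24 h at 37 °C, 5% CO2. Extracellular parasites washed off. Compounds 1.95–250 µM (DMSO) added for 72 h. […] Benznidazole as positive control, DMSO as negative.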
# [5] = Cytotoxicity against monkey LLC-MK2 cells assessed as reduction in cell viability incubated for 72 hrs by MTT assay; format: cell-based, Macaca mulatta; conditions: rhesus monkey; how it was run: as §1
# [6] = Selectivity index, ratio of CC50 for human U2OS cells assessed as reduction in cell viability incubated for 72 hrs by MTT assay to EC50 for Trypanosoma cruzi […]; format: toxicity, cell-based; conditions: read-out: Ratio CC50/EC50
# [7] = Selectivity index, ratio of CC50 for monkey LLC-MK2 cells assessed as reduction in cell viability incubated for 72 hrs by MTT assay to EC50 for Trypanosoma cruzi Tulahuen LacZ intracellular amastigote form infected in monkey LLC-MK2 cells incubated for 72 hrs by chlorophenol red beta-D-galactopyranoside substrate based spectrophotometric assay; format: toxicity; conditions: read-out: Ratio CC50/EC50
# [8] = Glutathione reactivity in pH 7.4 phosphate buffer assessed decay constant at 1.25 mM; format: physicochemical; conditions: pH 7.4, 1250 µM
# How it was run: (§2)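 HPLC reactivity at 37 °C in 0.05 M phosphate pH 7.4 with 1.0 mM EDTA and 5% acetonitrile, thiol glutathione or cysteine. Inhibitor solution 2.5 mM (stock). Aliquots injected over time on a 5–100% acetonitrile/water gradient with PDA detection 210–400 nm. Half-life and K from a one-phase decay fit, pseudo-first-order. Thiol-free control run for stability. Halved-concentration runs also reported.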
# [9] = L-Cysteine reactivity in pH 7.4 phosphate buffer assessed as decay constant at 1.25 mM; format: physicochemical; conditions: pH 7.4, 1250 µM; how it was run: as §2
# [10] = L-Cysteine reactivity in pH 7.4 phosphate buffer assessed as decay constant; format: physicochemical; how it was run: as §2
# [11] = Glutathione reactivity in pH 7.4 phosphate buffer assessed as half life at 2.5 mM by HPLC analysis; format: physicochemical; conditions: phosphate buffer with glutathione; how it was run: as §2
# [12] = L-Cysteine reactivity in pH 7.4 phosphate buffer assessed as half life at 2.5 mM by HPLC analysis; format: physicochemical; conditions: phosphate buffer with L-cysteine; how it was run: as §2
# [13] = Glutathione reactivity in pH 7.4 phosphate buffer assessed as decay constant; format: physicochemical; how it was run: as §2
# [14] = tested on: Trypanosoma cruzi; assay: Trypanocidal activity against Trypanosoma cruzi […] relative to benznidazole; format: functional
# Chain of Cruzipain (P25779 whole entry, the tested form may be a part): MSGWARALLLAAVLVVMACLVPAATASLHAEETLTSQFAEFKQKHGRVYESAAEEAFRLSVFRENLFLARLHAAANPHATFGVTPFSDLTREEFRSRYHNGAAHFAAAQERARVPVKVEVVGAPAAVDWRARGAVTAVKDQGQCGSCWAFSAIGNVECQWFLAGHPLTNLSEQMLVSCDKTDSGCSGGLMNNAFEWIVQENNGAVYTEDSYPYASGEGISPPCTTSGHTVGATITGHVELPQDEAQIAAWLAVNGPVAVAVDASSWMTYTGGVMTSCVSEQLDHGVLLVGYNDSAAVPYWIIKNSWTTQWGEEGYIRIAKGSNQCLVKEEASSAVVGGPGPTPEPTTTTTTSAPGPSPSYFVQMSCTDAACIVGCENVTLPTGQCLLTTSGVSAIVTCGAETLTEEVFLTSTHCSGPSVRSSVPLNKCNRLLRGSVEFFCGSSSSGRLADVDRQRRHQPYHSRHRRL
Compound,CC50 at 72 h [2],EC50 [3],EC50 [4],CC50 at 72 h [5],selectivity ratio at 72 h [6],further results
O=C(N[C@@H](Cc1ccccc1)C(=O)NC/C=N/O)OCc1ccccc1,> 100 µM,> 100 µM,–,–,–,Ki [1]: 10 µM
CN(C#N)N(C)C(=O)[C@H](Cc1ccccc1)NC(=O)OCc1ccccc1,10.2 µM,3.2 µM,21.7 µM,42 µM,3.2,selectivity ratio at 72 h [7]: 1.9
CC(C)C[C@H](NC(=O)c1cc(C(C)(C)C)nn1C)C(=O)N(C)N(C)C#N,–,8.4 µM,8.4 µM,–,–,K [8]: 1.01 10^-2/min; K [9]: 3.15 10^-2/min
O=C(N[C@@H](Cc1ccccc1)C(=O)Nc1cnoc1)OCc1ccccc1,> 100 µM,5.1 µM,25.8 µM,> 100 µM,> 19.6,selectivity ratio at 72 h [7]: > 3.9
N#CC1(NC(=O)[C@H](Cc2ccccc2)NC(=O)OCc2ccccc2)CC1,6 µM,1 µM,> 100 µM,> 100 µM,4.4,–
Cc1coc(NC(=O)[C@H](Cc2ccccc2)NC(=O)OCc2ccccc2)n1,–,–,> 100 µM,> 100 µM,–,–
N#CCNC(=O)[C@H](Cc1ccccc1)NC(=O)c1ccccc1,–,–,> 100 µM,–,–,K [10]: 9.33 10^-2/min
CCN(CC)C(=O)/C=C/C1(NC(=O)[C@H](Cc2ccccc2)NC(=O)OCc2ccccc2)CC1,–,–,> 100 µM,> 100 µM,–,–
CON(C)C(=O)CNC(=O)[C@H](Cc1ccccc1)NC(=O)OCc1ccccc1,–,–,> 100 µM,> 100 µM,–,Ki [1]: 100 µM
O=CC1(NC(=O)[C@H](Cc2ccccc2)NC(=O)OCc2ccccc2)CC1 (Cbz-Phe-[Ac3c]-aldehyde),3 µM,0.1 µM,> 100 µM,> 100 µM,58.4,half-life at 2500 µM [11]: 40 min; half-life at 2500 µM [12]: 22.2 min; K [13]: 1.73 10^-2/min; K [10]: 3.12 10^-2/min; fold change (FC) [14]: 10
O=C(N[C@@H](Cc1ccccc1)C(=O)Nc1cnoc1)c1ccccc1,> 100 µM,6 µM,–,–,> 16.6,Ki [1]: 20 µM
CCOC(=O)/C=C/C1(NC(=O)[C@H](Cc2ccccc2)NC(=O)OCc2ccccc2)CC1,–,–,79.6 µM,> 100 µM,–,selectivity ratio at 72 h [7]: > 1.2
N#CCNC(=O)[C@H](Cc1ccccc1)NC(=O)OCc1ccccc1,> 100 µM,3.6 µM,> 100 µM,> 100 µM,> 27.8,selectivity ratio at 72 h [7]: 1.1
N#CC1(NC(=O)[C@H](Cc2ccccc2)NC(=O)c2ccccc2)CC1,–,–,> 100 µM,–,–,K [10]: 0.436 10^-2/min
COC(=O)C1=C(C#N)NC(C)=C(C(=O)OC(C)C)C1c1cccc([N+](=O)[O-])c1 (configuration not stated) [NILVADIPINE],–,–,–,–,–,half-life at 2500 µM [11]: > 5000 min; K [10]: 1.41 10^-2/min
CNC(=O)/C=C/C1(NC(=O)[C@H](Cc2ccccc2)NC(=O)OCc2ccccc2)CC1,> 100 µM,12.1 µM,–,–,> 8.2,–
O=C(N[C@@H](Cc1c[nH]c2ccccc12)C(=O)Nc1cnoc1)c1ccccc1,> 100 µM,22.4 µM,–,–,> 8.2,Ki [1]: 10 µM
